The source of these data is ChEMBL document CHEMBL2086326, “Biological activity evaluation and structure-activity relationships analysis of ferulic acid and caffeic acid derivatives for anticancer” (Bioorg Med Chem Lett, 2012).

What all share (format): functional, cell-based
The test system of experiment [1] is A549. The experiment can be described thus: Cytotoxicity against human A549 cells after 72 hrs by alamar blue assay. The conditions noted are these: A549, 72 h. Put shortly: (§1)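 Cells seeded at 800–1000 per well (20–25 cells/µL) and left overnight to attach. Compounds were diluted serially from 10 mM DMSO stocks and tested at 8 final concentrations, 50 to 0.39 µM, in triplicate for 72 h. Vehicle control was 0.5% DMSO. Alamar blue was added to 10% final and fluorescence read after 4 h (ex 530, em 560 nm). Viability was expressed as percent of vehicle, and IC50 taken as 50% kill versus control.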

Experiment [2] deals with NCI-H157. The experiment can be described thus: Cytotoxicity against human NCI-H157 cells after 72 hrs by alamar blue assay. The settings on record: NCI-H157, 72 h. Put shortly:
as §1

The test system of experiment [3] is NCI-H460. The experiment is described as follows: Cytotoxicity against human H460 cells after 72 hrs by alamar blue assay. The settings on record: NCI-H460, 72 h. The method in brief:
as §1
A general note: The colour change of resazurin is a common sign of viable cells or microbes.

The test system of experiment [4] is NCI-H1792. The experiment can be described thus: Cytotoxicity against human NCI-H1792 cells after 72 hrs by alamar blue assay. The settings on record: NCI-H1792, 72 h. The method in brief:
as §1

Experiment [5] is described as follows: Cytotoxicity against human H266 cells after 72 hrs by alamar blue assay. The conditions noted are these: H266, 72 h. Put shortly: as §1
The test system of experiment [6] is HOP-62. The experiment is described as follows: Cytotoxicity against human HOP62 cells after 72 hrs by alamar blue assay. The conditions noted are these: HOP-62, 72 h. The method in brief:
as §1

For experiment [7], the system named is NCI-H1299. The experiment is described as follows: Cytotoxicity against human NCI-H1299 cells after 72 hrs by alamar blue assay. The conditions noted are these: NCI-H1299, 72 h. Put shortly: as §1
A short description of experiment [8]: Cytotoxicity against human 292G cells after 72 hrs by alamar blue assay. Put shortly: as §1
Experiment [9] deals with Calu-1. The experiment can be described thus: Cytotoxicity against human Calu1 cells after 72 hrs by alamar blue assay. The conditions noted are these: Calu-1, 72 h. The method in brief:
as §1

Experiment [10] has as its system LOX IMVI. The experiment is described as follows: Cytotoxicity against human LOXIMVI cells after 72 hrs by alamar blue assay. The method in brief: as §1
In experiment [11] the test system is M14. The experiment is described as follows: Cytotoxicity against human M14 cells after 72 hrs by alamar blue assay. The conditions noted are these: M14, 72 h. The method in brief: as §1
The subject of experiment [12] is HeLa. The experiment is described as follows: Cytotoxicity against human HeLa cells after 72 hrs by alamar blue assay. The method in brief: as §1
Experiment [13] is described as follows: Cytotoxicity against human M4E cells after 72 hrs by alamar blue assay. Put shortly:
as §1

Experiment [14] in a line: Cytotoxicity against human SKBR cells after 72 hrs by alamar blue assay. Put shortly:
as §1

For the molecule `COc1cc(/C=C/C(=O)OCCCCO[N+](=O)[O-])ccc1OCCCCO[N+](=O)[O-]`, the IC50 in [1], in [2], in experiment [3], in [4], in [5] and in experiment [6] was greater than 50 µM throughout. The half-maximal inhibitory concentration (IC50) in [7] was greater than 50 µM; in [8], greater than 50 µM; in experiment [9] it was greater than 50 µM; in [10], greater than 50 µM; in [11] it was greater than 50 µM; in [12], 0.74 µM. Further, the IC50 in experiment [13] and in experiment [14] was greater than 50 µM throughout.
For the molecule `CCCCCOC(=O)/C=C/c1ccc(O)c(OC)c1`, the 50% inhibitory concentration (IC50) in experiment [1], in experiment [2], in experiment [3], in experiment [4], in [5] and in experiment [6] was greater than 50 µM in each case. In addition, the IC50 in [7], in experiment [8], in experiment [9], in [10], in [11] and in experiment [12] was greater than 50 µM in each case. Further, the IC50 in experiment [13] and in [14] was greater than 50 µM throughout.
Regarding `COc1cc(/C=C/C(=O)OCCCCO[N+](=O)[O-])ccc1O`, the IC50 in [1] was 8.82 µM; in [2] it was 12.9 µM; in experiment [3], 19.5 µM; in [4], 20.8 µM; in experiment [5], 24.8 µM; in experiment [6], 13.1 µM. Besides, the IC50 in [7] was found to be 4.51 µM; in experiment [8], 28.4 µM; in [9], 30.1 µM; in experiment [10], 20.4 µM; in experiment [11], 32.5 µM; in [12] it was 6.35 µM. The IC50 in experiment [13] amounted to 20.3 µM; in experiment [14], 8.92 µM.
For `O=C(/C=C/c1ccc(O)c(O)c1)OCCCCO[N+](=O)[O-]`, the IC50 was 22.6 µM in [1]; 5.19 µM in [2]; 3.52 µM in experiment [3]; 15.4 µM in [4]; 23.3 µM in experiment [5]; 10 µM in experiment [6]. Besides, the IC50 was 3.14 µM in experiment [7]; 16.7 µM in experiment [8]; 21.7 µM in experiment [9]; greater than 50 µM in experiment [10]; 19.9 µM in experiment [11]; 2.25 µM in [12]. In addition, the IC50 turned out to be 17.5 µM in experiment [13] and 4.55 µM in [14].
On to `COc1cc(/C=C/C(=O)OC/C=C/CO[N+](=O)[O-])ccc1O`, for which the IC50 worked out at 5.95 µM in [1]; 4.29 µM in experiment [2]; 4.98 µM in experiment [3]; 4.86 µM in [4]; 9.79 µM in experiment [5]; 5.13 µM in experiment [6]. Also, the IC50 was 2.34 µM in experiment [7]; 21.9 µM in [8]; 2.48 µM in [9]; 2.36 µM in [10]; 3.89 µM in [11]; 1 µM in experiment [12]. Besides, the IC50 in experiment [13] is 9.38 µM; in [14], 6.53 µM.
As to `O=C(/C=C/c1ccc(OCCCCCCO[N+](=O)[O-])c(O)c1)OCCCCCCO[N+](=O)[O-]`, the IC50 in experiment [1], in [2], in experiment [3], in experiment [4], in experiment [5] and in experiment [6] was greater than 50 µM in each case. For the same molecule, the IC50 in experiment [7] was greater than 50 µM; in experiment [8], greater than 50 µM; in [9], greater than 50 µM; in experiment [10] it was greater than 50 µM; in experiment [11], greater than 50 µM; in experiment [12], 1.35 µM. Further, the IC50 in experiment [13] was greater than 50 µM; in [14], 39.7 µM.
With `CCOC(=O)/C=C/c1ccc(O)c(O)c1` [ETHYL CAFFEATE], the IC50 was 7.22 µM in experiment [1]; 7.62 µM in experiment [2]; 13.1 µM in [3]; 18.4 µM in experiment [4]; greater than 50 µM in experiment [5]; 12.5 µM in experiment [6]. Also, the IC50 in experiment [7] was 4.93 µM; in experiment [8], 5.25 µM; in [9], 17.2 µM; in experiment [10] it was 6.21 µM; in [11], 9.82 µM; in [12], 1.96 µM. The values for the IC50 in [13] and in experiment [14] were 11.2 µM and 4.16 µM, respectively.
On to `COc1cc(/C=C/C(=O)OCCC(C)C)ccc1O` [ISOPENTYL FERULATE], for which the IC50 in [1] came to 43.6 µM; in experiment [2], 40.2 µM; in experiment [3], 45 µM; in [4], 37.7 µM; in experiment [5], 48.1 µM; in [6], 31.2 µM. Also, the IC50 is 31.5 µM in experiment [7]; 48.4 µM in experiment [8]; 32.2 µM in [9]; 48.4 µM in experiment [10]; 45.8 µM in [11]; greater than 50 µM in [12]. The IC50 in experiment [13] was 30.5 µM; in [14], 41.5 µM.
`COc1cc(/C=C/C(=O)OCCCCCO[N+](=O)[O-])ccc1O`: the IC50 in experiment [1] is 6.39 µM; in experiment [2] it was 13.4 µM; in [3] it was 12.3 µM; in experiment [4], 13 µM; in experiment [5] it was 21.2 µM; in experiment [6] it was 12.5 µM. Moreover, the IC50 in [7] is 20.8 µM; in experiment [8] it was 24.9 µM; in experiment [9], 26.3 µM; in experiment [10], greater than 50 µM; in [11] it was 24.5 µM; in [12] it was 13.4 µM. The IC50 in [13] turned out to be 21.8 µM; in experiment [14], 8.06 µM.

As usually defined, the IC50 is the concentration that inhibits the measured activity by half. High values mean lower potency, low ones higher potency.
